Laboratory results reported in publication PMC5844832 (Bioorganic & medicinal chemistry, 2017).
*: point of attachment. FITC = O=C1OC2(c3ccc(O)cc3Oc3cc(O)ccc32)c2ccc(NC(=S)*)cc21; βAla = NCCC(=O)O

Columns and labels:
HOIP-UBA = biological target: T1, HOIP-UBA (Homo sapiens, UniProt Q96EP0); assay: Native gel shift assay; type: binding; conditions: 2.5 μM FITC peptide, 50 μg/mL protein, 1 h 37 °C, hrCNE
T1 sequence (Q96EP0 480-636): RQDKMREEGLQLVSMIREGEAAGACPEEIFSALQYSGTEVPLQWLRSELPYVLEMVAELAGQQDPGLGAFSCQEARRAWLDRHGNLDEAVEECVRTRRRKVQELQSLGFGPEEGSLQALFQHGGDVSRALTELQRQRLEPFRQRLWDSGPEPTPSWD

Petit-LUBAC = biological target: T2, Petit-LUBAC (Homo sapiens, UniProt Q96EP0+Q9BYM8); assay: Native gel shift assay; type: binding; conditions: 2.5 μM FITC peptide, 50 μg/mL protein, 1 h 37 °C, hrCNE
T2 sequence (Q96EP0 474-1072): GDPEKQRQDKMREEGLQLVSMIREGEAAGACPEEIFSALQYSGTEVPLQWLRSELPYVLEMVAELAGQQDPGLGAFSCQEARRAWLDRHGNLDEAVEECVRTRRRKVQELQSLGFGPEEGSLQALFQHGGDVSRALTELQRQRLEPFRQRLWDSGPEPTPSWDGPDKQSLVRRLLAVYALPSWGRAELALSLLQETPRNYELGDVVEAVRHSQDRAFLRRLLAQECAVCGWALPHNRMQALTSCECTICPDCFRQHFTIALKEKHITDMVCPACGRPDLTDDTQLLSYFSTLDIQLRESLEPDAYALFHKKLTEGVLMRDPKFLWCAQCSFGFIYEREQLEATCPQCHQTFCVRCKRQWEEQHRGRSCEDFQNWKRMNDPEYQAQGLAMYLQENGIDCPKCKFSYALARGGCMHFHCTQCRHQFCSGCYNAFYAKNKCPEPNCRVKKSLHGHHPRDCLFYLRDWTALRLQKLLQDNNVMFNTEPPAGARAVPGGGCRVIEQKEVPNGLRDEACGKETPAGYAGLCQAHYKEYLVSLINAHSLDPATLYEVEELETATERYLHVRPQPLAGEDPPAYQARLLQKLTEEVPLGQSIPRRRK
T2 sequence (Q9BYM8 1-191): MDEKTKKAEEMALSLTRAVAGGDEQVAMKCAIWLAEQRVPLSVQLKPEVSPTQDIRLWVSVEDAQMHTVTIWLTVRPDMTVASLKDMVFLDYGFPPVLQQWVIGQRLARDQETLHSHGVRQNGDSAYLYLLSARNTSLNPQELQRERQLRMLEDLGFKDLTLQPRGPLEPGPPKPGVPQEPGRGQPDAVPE
Summary of the method: (§1)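 Recombinant protein, expressed in Rosetta (DE3) E. coli, was mixed at 50 μg/mL with 2.5 μM FITC-peptide in 1X ubiquitylation buffer, with or without 20 μM unlabelled peptide competitor. Mixtures were incubated 1 h at 37 °C and resolved on 5% acrylamide native gels (bis-Tris, pH 7.0; Tricine/imidazole/deoxycholate cathode buffer) at […] for 4–5 h at 4 °C. Fluorescent bands were imaged, with protein-only lanes as controls.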

HOIL-UBL = biological target: T3, HOIL-UBL (Homo sapiens, UniProt Q9BYM8); assay: Native gel shift assay; type: binding; conditions: 2.5 μM FITC peptide, 50 μg/mL protein, 1 h 37 °C, hrCNE
T3 sequence (Q9BYM8 37-128): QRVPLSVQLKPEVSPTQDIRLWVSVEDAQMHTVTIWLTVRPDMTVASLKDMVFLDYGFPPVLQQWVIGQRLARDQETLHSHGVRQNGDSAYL
Summary of the method: as §1

[1] = biological target: T4, Petit-LUBAC (truncated sub-complex of LUBAC: HOIL-1L 1-191 and HOIP 474-1072) (human, UniProt Q9BYM8-1 1-191; Q96EP0 474-1072); assay: native gel or EMSA
T4 sequence (looked up) 1: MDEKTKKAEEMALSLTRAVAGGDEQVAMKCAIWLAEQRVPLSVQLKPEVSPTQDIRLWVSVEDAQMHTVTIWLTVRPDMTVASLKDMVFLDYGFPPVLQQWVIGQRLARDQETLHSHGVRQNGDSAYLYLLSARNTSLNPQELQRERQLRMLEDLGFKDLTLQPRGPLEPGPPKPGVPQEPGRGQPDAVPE
T4 sequence (looked up) 2: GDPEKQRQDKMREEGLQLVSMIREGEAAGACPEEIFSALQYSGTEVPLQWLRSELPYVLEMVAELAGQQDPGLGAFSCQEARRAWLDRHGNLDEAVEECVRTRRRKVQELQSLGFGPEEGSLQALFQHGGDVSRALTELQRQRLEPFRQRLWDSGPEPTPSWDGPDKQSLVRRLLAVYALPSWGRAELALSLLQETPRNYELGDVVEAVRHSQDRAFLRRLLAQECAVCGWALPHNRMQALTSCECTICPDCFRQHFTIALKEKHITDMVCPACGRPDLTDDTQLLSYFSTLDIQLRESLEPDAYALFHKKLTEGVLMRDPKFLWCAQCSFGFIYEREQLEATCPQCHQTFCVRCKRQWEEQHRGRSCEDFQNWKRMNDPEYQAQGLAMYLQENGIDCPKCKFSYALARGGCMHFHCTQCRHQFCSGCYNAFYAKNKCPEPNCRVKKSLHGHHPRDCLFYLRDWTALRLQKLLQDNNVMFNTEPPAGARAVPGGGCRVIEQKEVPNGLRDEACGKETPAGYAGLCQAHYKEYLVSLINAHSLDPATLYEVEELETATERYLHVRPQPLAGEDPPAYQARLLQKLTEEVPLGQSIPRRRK

[2] = biological target: T5, HOIP residues 474-1072 (the HOIP chain of Petit-LUBAC) (human, UniProt Q96EP0 474-1072); assay: native gel or EMSA
T5 sequence (looked up): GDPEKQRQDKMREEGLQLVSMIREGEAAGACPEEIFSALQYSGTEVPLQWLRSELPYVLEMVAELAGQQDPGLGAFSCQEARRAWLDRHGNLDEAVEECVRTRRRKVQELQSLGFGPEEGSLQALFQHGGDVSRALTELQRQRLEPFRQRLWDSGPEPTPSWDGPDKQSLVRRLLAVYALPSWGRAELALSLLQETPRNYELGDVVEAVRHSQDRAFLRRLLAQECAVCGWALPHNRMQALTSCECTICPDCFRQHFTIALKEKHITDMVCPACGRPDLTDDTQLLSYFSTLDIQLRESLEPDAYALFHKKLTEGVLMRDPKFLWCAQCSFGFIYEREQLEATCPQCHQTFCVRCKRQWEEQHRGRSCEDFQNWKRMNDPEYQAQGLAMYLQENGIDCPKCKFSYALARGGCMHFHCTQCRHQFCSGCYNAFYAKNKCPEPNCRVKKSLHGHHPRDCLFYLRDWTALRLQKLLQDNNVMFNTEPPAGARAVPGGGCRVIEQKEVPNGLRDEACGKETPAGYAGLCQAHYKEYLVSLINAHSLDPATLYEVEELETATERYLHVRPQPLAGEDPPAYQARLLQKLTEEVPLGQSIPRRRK

GST-HOIP-UBA = biological target: T6, GST-HOIP-UBA (human, UniProt Q96EP0 480-636); assay: SPR
T6 sequence: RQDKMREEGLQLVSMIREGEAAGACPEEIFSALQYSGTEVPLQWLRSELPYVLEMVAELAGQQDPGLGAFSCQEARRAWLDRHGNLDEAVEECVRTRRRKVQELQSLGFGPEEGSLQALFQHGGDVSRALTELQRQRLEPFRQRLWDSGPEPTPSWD

His6-HOIL-UBL = biological target: T7, His6-HOIL-UBL (human, UniProt Q9BYM8-1 37-137); assay: SPR
T7 sequence: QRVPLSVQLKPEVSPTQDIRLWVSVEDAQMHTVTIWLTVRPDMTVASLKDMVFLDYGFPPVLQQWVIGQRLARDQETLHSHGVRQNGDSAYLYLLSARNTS

Molecule: 1: unstapled peptide based on 22-amino acid region of HOIP-UBA (residues 606-627) ({Ac-βAla}-SRALTELQRQRLEPFRQRLWDS-NH2) [Compound 1]
- Gel shift of FITC-labelled peptide with HOIP-UBA (HOIP-UBA): a shift similar to the one observed with Petit-LUBAC was observed
- Gel shift of FITC-labelled peptide with Petit-LUBAC (Petit-LUBAC): higher shifted molecular weight
- Gel shift of FITC-labelled peptide with HOIL-UBL (HOIL-UBL): no shift was observed

Molecule: {FITC-βAla}-SRALTELQRQRLEPFRQRLWDS-NH2 (peptide, UniProt Q96EP0 606-627, looked up) [FITC labeled HOIP WT (1) peptide]
- binding result [1]: binds

B1: HOIL-1L residues 1-191 (the HOIL chain of Petit-LUBAC) (domain or fragment, human, UniProt Q9BYM8-1 1-191, looked up)
chain: MDEKTKKAEEMALSLTRAVAGGDEQVAMKCAIWLAEQRVPLSVQLKPEVSPTQDIRLWVSVEDAQMHTVTIWLTVRPDMTVASLKDMVFLDYGFPPVLQQWVIGQRLARDQETLHSHGVRQNGDSAYLYLLSARNTSLNPQELQRERQLRMLEDLGFKDLTLQPRGPLEPGPPKPGVPQEPGRGQPDAVPE
- binding result [2]: binds

Molecule: {Ac-βAla}-SRALTELQRQRLEGFRQRLWDS-NH2 (peptide, UniProt Q96EP0 606-627, looked up) [P2G WT (5), unstapled HOIP peptide with proline-to-glycine substitution]
- Kd (GST-HOIP-UBA): 81.4 µM
- Kd (His6-HOIL-UBL): 97.3 µM

B2: N-P2G (6), N-stapled P2G HOIP peptide (peptide)
chain: SRALTELQRQRLEGFRQRLWDS
modifications: N-terminal β-alanine; N-terminal acetyl; hydrocarbon staple between two cross-linking amino acids in the N-terminal (α8) helix
- Kd (GST-HOIP-UBA): 4.28 µM
